Key:
[1] = Therapeutic index ([…]) was evaluated; settings: read-out: TI50
[2] = system: Human immunodeficiency virus 1; assay: (§1) CC50 reflects the drug concentration that elicits 50% cell death of CEM-SS cells and HIV-1RF was measured using XTT assay.; format: functional; settings: Human immunodeficiency virus 1, CEM-SS
Procedure, shortened: (§2)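 CEM-SS cells infected with HIV-1RF. EC50 is the concentration giving 50% cytoprotection. CC50 is the concentration eliciting 50% cell death.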

[3] = system: Human immunodeficiency virus 1; assay: (§3) Compound concentration that provides 50% cytoprotection on CEM-SS cells and HIV-1RF was measured using XTT assay.; format: functional, organism-based; settings: Human immunodeficiency virus 1, CEM-SS; procedure, shortened: as §2
[4] = system: CEM-SS; assay: as §3; format: functional, cell-based; settings: Homo sapiens; procedure, shortened: as §2
[5] = system: CEM-SS; assay: as §1; format: functional; settings: Homo sapiens; procedure, shortened: as §2
[6] = system: Human immunodeficiency virus 1; assay: CC50 reflects the drug concentration that elicits 50% cell death of PBMC cultures and HIV-1RF was measured using XTT assay.; format: functional
[7] = system: Human immunodeficiency virus 1; assay: Compound concentration that provides 50% cytoprotection on PBMC cultures and HIV-1RF was measured using XTT assay.; format: functional, organism-based

Row | Compound | selectivity ratio [1] | CC50 [2] | EC50 [3] | EC50 [4] | CC50 [5] | CC50 [6] | EC50 [7]
1 | NS(=O)(=O)c1ccc(NC(=O)c2ccccc2SSc2ccccc2C(=O)Nc2ccc(S(N)(=O)=O)cc2)cc1 | > 87 | > 200 µM | 2.3 µM | – | – | – | –
2 | O=S1(=O)C[C@H](O)[C@H](O)CS1 | 27.9 | – | – | 6.6 µM | 184 µM | – | –
3 | NC(=O)c1cccc(N=O)c1 | – | 10.6 µM | – | – | – | 50 µM | 1.56 µM
4 | NC(=O)/N=N/C(N)=O [E927A] | > 5.3 | > 200 µM | 38 µM | – | – | – | –
